Data on 14 compounds can be found in PubChem BioAssay.

Assay [1] is described as follows: Her2 expression decrease, cell viability multiplex – SKBR3 breast tumor cells, AlphaScreen, ATP viability, primary screen (AID 461;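 active = Her2 level under about 52% in both replicate screens, with viability over 70% of control, limit read from the data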;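 for Her2 level: lower value means less Her2 protein in the cells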;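 for viability: percent of carrier control wells set as 100% viability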). As to conditions: SKBR3 Her2 protein level, 18-24 h, measured here: SKBR3 viability, ATP luminescence, at 10 µM.
Assay [2] deals with Receptor tyrosine-protein kinase erbB-2 (Homo sapiens) (UniProt P04626). The description is as above. As to conditions: 18-24 h, at 10 µM, stronger effect = lower value.
A short description of assay [3]: reduced viability of SK-BR-3 breast cancer cells – cell-based, 24 h, human, pilot screen (AID 572;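 active = viability at or below 10% of carrier control in both of two separate runs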;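 note: compound exposure lasted between 18 and 24 h rather than exactly 24 h; 100% = carrier-treated control wells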). As to conditions: SK-BR-3 viability, CellTiter-Glo luminescence, at 10 µM, stronger effect = lower value. In general terms: In ATP-based viability assays light output follows the ATP content of the culture.
Assay [4] can be described thus: HUVEC growth inhibition – cell-based, human, primary screen (AID 575;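 active = viability at or below 30% in both replicate assays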;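 note: 100% = median of untreated cell wells with 0.1% DMSO on each plate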). As to conditions: HUVEC proliferation, CellTiter-Glo luminescence, 72 h; at 10 µM; stronger effect = lower value. The method, boiled down:
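Assay system: Primary human umbilical vein endothelial cells | Quantity: 1250 cells per well | Medium: Supplemented EBM, 2% fetal bovine serum | Detection: CellTiter-Glo luminescence measuring cellular ATP | Read-out: % viability vs DMSO wells | Plate: Collagen-coated 384-well format | Times: 72 h exposure, 37 °C, 5% CO2, 30 min RT equilibration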

Assay [5] can be described thus: H69AR cell proliferation blockers – human, duplicate replicates, primary screen (AID 580;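 active = viability at or under a set limit in both replicates, limit being median viability minus 3 SD, cut at about 48% in these data, passing the limit was not always enough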;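 note: 100% = mean luminescence of untreated wells and 0% = no signal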). As to conditions: H69AR lung tumor cells viability, ATP luminescence, 72 h; at 10 µM; stronger effect = lower value.
The nature of assay [6]: MRP1 drug-resistance reversers in H69AR cells – cell-based, doxorubicin co-treatment, pilot screen (AID 601). As to conditions: CellTiter-Glo, 72 h, at 10 µM; for differential viability (reversal): stronger effect = higher value.
Assay [7] in a line: yeast transport mutant growth inhibition pilot in 384-well plates, post-Golgi transport modulator project (AID 636; in the data active = inhibition above about 31%). As to conditions: absorbance 615 nm, about 18 h, stronger effect = higher value.
The nature of assay [8]: growth suppression of yeast trafficking mutant, preliminary HTS, modulators of trafficking downstream of Golgi apparatus project, 1536-format plate, OD 615 nm (AID 637; in the data active = inhibition above about 30%). As to conditions: yeast transport mutant growth, absorbance 615 nm, 18 h; stronger effect = higher value.
[9] abbreviates: H69AR cells + 2 uM doxorubicin, measured here: viability with 2 uM doxorubicin, stronger effect = lower value.
The mark [10] stands for this setting: H69AR cells, compound alone cytotoxicity.

The term viability denotes a read-out of living cells in per cent, often relative to untreated cells. A word on the inhibition: it is the change of the read-out against control, counted positive when it falls.

Molecules are shown by their SMILES. Activity calls are given as the source filed them.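 Rule for the calls, unless noted: active = viability loss from added drug above about 55%, and viability with drug at most 40%, in both replicates (limit read from the data, passing the limit was not always enough); inconclusive = both conditions met in only one replicate; inactive = neither replicate meets both conditions.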

Chain of Receptor tyrosine-protein kinase erbB-2 (Homo sapiens) (P04626 whole entry, looked up): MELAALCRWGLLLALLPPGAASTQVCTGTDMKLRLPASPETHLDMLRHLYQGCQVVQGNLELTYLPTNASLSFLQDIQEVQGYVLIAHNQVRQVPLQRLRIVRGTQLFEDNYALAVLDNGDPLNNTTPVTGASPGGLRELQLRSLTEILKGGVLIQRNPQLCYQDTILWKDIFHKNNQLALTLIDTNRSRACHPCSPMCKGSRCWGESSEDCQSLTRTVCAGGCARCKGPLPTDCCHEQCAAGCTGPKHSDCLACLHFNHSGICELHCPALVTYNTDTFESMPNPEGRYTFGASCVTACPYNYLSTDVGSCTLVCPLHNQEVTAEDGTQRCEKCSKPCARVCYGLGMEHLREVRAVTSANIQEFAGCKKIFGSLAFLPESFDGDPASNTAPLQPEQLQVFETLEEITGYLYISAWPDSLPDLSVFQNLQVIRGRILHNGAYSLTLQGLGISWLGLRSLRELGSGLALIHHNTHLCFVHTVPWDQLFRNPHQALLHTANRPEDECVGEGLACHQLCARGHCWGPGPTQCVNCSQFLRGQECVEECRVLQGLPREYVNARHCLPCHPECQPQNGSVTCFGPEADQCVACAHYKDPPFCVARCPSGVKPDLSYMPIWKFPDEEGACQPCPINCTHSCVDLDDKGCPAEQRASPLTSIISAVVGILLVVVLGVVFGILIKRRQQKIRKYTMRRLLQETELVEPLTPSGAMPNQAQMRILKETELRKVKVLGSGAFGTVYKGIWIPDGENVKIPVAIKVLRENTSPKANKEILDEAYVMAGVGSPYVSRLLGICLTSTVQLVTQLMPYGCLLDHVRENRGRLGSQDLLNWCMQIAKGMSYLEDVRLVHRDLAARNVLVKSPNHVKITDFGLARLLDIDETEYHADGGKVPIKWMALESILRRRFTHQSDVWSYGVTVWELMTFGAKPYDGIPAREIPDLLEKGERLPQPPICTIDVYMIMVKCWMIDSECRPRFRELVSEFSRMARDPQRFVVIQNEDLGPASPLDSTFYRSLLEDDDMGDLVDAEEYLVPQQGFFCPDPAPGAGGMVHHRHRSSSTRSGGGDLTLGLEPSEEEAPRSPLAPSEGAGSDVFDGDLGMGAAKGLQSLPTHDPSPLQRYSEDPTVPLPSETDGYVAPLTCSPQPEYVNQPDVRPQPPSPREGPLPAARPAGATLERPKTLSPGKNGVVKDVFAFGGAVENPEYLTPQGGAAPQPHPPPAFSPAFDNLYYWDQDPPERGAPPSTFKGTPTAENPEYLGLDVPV

With `O=C1c2ccccc2CN1CCNS(=O)(=O)c1ccc(Cl)cc1`, the viability was 104% in assay [1]; 104% (inactive) in assay [3]; 98% (inactive) in assay [4]; 88% (inactive) in assay [5]; 84.8% in assay [6] (setting [9]); 88% in assay [6] (setting [10]). Moreover, the Her2 level in assay [2] was 92.5% (inactive). Besides, the differential viability (reversal) in assay [6] (H69AR cells + 2 uM doxorubicin) is 3.27% (inactive). In addition, the inhibition is -7.87% (inactive) in assay [7] and -0.63% (inactive) in assay [8].
On to `COc1cc2c(cc1OC)-c1cc(OCc3cccnc3)nc(=O)n1CC2`, for which the viability in assay [1] is 92%; in assay [3], 92% (inactive); in assay [4], 99.7% (inactive); in assay [5] it was 92.9% (inactive); in assay [6] (setting [9]), 90.8%; in assay [6] (setting [10]), 92.9%. Further, the Her2 level in assay [2] is 106% (inactive). Moreover, the differential viability (reversal) in assay [6] (H69AR cells + 2 uM doxorubicin) was 2.05% (inactive). In addition, the inhibition in assay [7] is -3.73% (inactive); in assay [8] it was 9.19% (inactive).
For the compound `CCn1c(=O)cc(SCC(=O)N2CCOCC2)c2ccccc21`, the viability is 92% in assay [1]; 92% (inactive) in assay [3]; 63.1% (inactive) in assay [4]; 85.4% (inactive) in assay [5]; 68% in assay [6] (setting [9]); 85.4% in assay [6] (setting [10]). Also, the Her2 level in assay [2] is 75% (inactive). In addition, in assay [6] (H69AR cells + 2 uM doxorubicin), the differential viability (reversal) was 17.4% (inactive). For the same compound, the figures for the inhibition in assay [7] and in assay [8] were -6.05% (inactive) and -3.45% (inactive), respectively.
In the case of `COCC(=O)Nc1sc2c(c1C(=O)OC)C(C(=O)OC)CC2` (stereo not given), the viability in assay [1] is 75.5%; in assay [3] it was 75.5% (inactive); in assay [4] it was 84.6% (inactive); in assay [5], 101% (inactive); in assay [6] (setting [9]), 88.6%; in assay [6] (setting [10]), 101%. Besides, in assay [2], the Her2 level was 108% (inactive). The differential viability (reversal) in assay [6] (H69AR cells + 2 uM doxorubicin) was 12.5% (inactive). In addition, the inhibition was 3.16% (inactive) in assay [7] and 11.4% (inactive) in assay [8].
For `CCCN1C=CC(=C2C(=O)c3ccccc3C2=O)C=C1`, the viability is 88% in assay [1]; 88% (inactive) in assay [3]; 42.9% (inactive) in assay [4]; 40.8% (active) in assay [5]; 43.8% in assay [6] (setting [9]); 40.8% in assay [6] (setting [10]). In assay [2], the Her2 level is 123% (inactive). Also, in assay [6] (H69AR cells + 2 uM doxorubicin), the differential viability (reversal) is -3% (inactive). For the same compound, the inhibition was -1.92% (inactive) in assay [7] and 1% (inactive) in assay [8].
Consider `Cn1c(CCCNC(=O)c2ccccc2)nc2ccccc21`, for which the viability was 112% in assay [1]; 112% (inactive) in assay [3]; 103% (inactive) in assay [4]; 100% (inactive) in assay [5]; 81.7% in assay [6] (setting [9]); 100% in assay [6] (setting [10]). In addition, in assay [2], the Her2 level is 83% (inactive). In assay [6] (H69AR cells + 2 uM doxorubicin), the differential viability (reversal) was 18.6% (inactive). Further, the inhibition in assay [7] is -8.65% (inactive); in assay [8], -1.83% (inactive).
As to `CCCn1c(SCC(=O)N2CCN(c3ccccc3)CC2)nc2ccccc2c1=O`, the viability in assay [1] was 117%; in assay [3], 117% (inactive); in assay [4], 70.7% (inactive); in assay [5], 83.8% (inactive); in assay [6] (setting [9]), 83.8%; in assay [6] (setting [10]), 83.8%. For the same compound, the Her2 level in assay [2] is 90.5% (inactive). The differential viability (reversal) in assay [6] (H69AR cells + 2 uM doxorubicin) is 0.045% (inactive). Moreover, the inhibition in assay [7] is 8.38% (inactive); in assay [8], 32.7% (active).
In the case of `CC1(C)Cc2nc3oc4c(N(CCO)Cc5ccccc5)ncnc4c3cc2CO1`, the viability is 95.5% in assay [1]; 95.5% (inactive) in assay [3]; 92.5% (inactive) in assay [4]; 86.2% (inactive) in assay [5]; 82.1% in assay [6] (setting [9]); 86.2% in assay [6] (setting [10]). In addition, the Her2 level in assay [2] was 86.5% (inactive). For the same compound, in assay [6] (H69AR cells + 2 uM doxorubicin), the differential viability (reversal) is 4.17% (inactive). Further, the inhibition in assay [7] was -1.76% (inactive); in assay [8] it was -4.33% (inactive).
Turning to `Cc1nnc(SCc2cn3ccsc3n2)n(N)c1=O`, the viability in assay [1] is 95.5%; in assay [3], 95.5% (inactive); in assay [4], 95% (inactive); in assay [5] it was 86.5% (inactive); in assay [6] (setting [9]) it was 90.7%; in assay [6] (setting [10]), 86.5%. For the same compound, in assay [2], the Her2 level is 81.5% (inactive). Moreover, the differential viability (reversal) in assay [6] (H69AR cells + 2 uM doxorubicin) is -4.16% (inactive). Besides, the values for the inhibition in assay [7] and in assay [8] were 0.26% (inactive) and 21.3% (inactive), respectively.
Regarding `COCCn1c(-c2ccc(OC)c(OC)c2)nc2ccccc21`, the viability in assay [1] was 93%; in assay [3], 93% (inactive); in assay [4], 105% (inactive); in assay [5], 95.8% (inactive); in assay [6] (setting [9]) it was 91%; in assay [6] (setting [10]), 95.8%. Also, the Her2 level in assay [2] was 108% (inactive). The differential viability (reversal) in assay [6] (H69AR cells + 2 uM doxorubicin) was 4.81% (inactive). Besides, the figures for the inhibition in assay [7] and in assay [8] were -4.67% (inactive) and -5.81% (inactive), respectively.
As to `CCOc1cccc(C(=O)Nc2cccc(-c3nc4ncccc4o3)c2C)c1`, the viability in assay [1] was 99%; in assay [3], 99% (inactive); in assay [4], 81.5% (inactive); in assay [5], 75.6% (inactive); in assay [6] (setting [9]), 88.5%; in assay [6] (setting [10]), 75.6%. Besides, the Her2 level in assay [2] was 75.5% (inactive). For the same compound, the differential viability (reversal) in assay [6] (H69AR cells + 2 uM doxorubicin) is -12.9% (inactive). The inhibition is -0.39% (inactive) in assay [7] and -0.97% (inactive) in assay [8].
As for `c1ccc(N2CCN(Cc3ccnc4ccccc34)CC2)cc1`, the viability in assay [1] is 98%; in assay [3] it was 98% (inactive); in assay [4], 71.2% (inactive); in assay [5], 72.4% (inactive); in assay [6] (setting [9]), 93.5%; in assay [6] (setting [10]), 72.4%. Also, the Her2 level in assay [2] is 81.5% (inactive). Besides, the differential viability (reversal) in assay [6] (H69AR cells + 2 uM doxorubicin) was -21.1% (inactive). For the same compound, the inhibition is -6.22% (inactive) in assay [7] and -0.82% (inactive) in assay [8].
Take `CC1=Nn2c(nnc2-c2ccccn2)SC1`: the viability in assay [1] is 94%; in assay [3], 94% (inactive); in assay [4] it was 88.7% (inactive); in assay [5], 99.5% (inactive); in assay [6] (setting [9]) it was 88.2%; in assay [6] (setting [10]), 99.5%. Further, in assay [2], the Her2 level was 104% (inactive). Besides, the differential viability (reversal) in assay [6] (H69AR cells + 2 uM doxorubicin) was 11.3% (inactive). For the same compound, the figures for the inhibition in assay [7] and in assay [8] were -4.4% (inactive) and -1.9% (inactive), respectively.
In the case of `C/C(N)=C(/C#N)C(=O)CSc1nnc(Nc2c(C)cccc2C)s1`, the viability is 108% in assay [1]; 108% (inactive) in assay [3]; 93.7% (inactive) in assay [4]; 103% (inactive) in assay [5]; 74.6% in assay [6] (setting [9]); 103% in assay [6] (setting [10]). Further, in assay [2], the Her2 level was 79.5% (inactive). The differential viability (reversal) in assay [6] (H69AR cells + 2 uM doxorubicin) was 28.5% (inactive). In addition, the results for the inhibition in assay [7] and in assay [8] were -2.84% (inactive) and 3.02% (inactive), respectively.
